Experiments:
NDM-1 = NDM-1 (Klebsiella pneumoniae, UniProt C7C422); assay: Imipenem hydrolysis by purified NDM-1, competitive inhibition model; format: biochemical; conditions: for Fold more active against NDM-1 than its enantiomer / Fold more potent NDM-1 inhibitor than L-BTZ-1: ratio of Ki values
IMP-1 = IMP-1 (Serratia marcescens, UniProt P52699); assay: Imipenem hydrolysis by purified IMP-1, competitive inhibition model; format: biochemical
VIM-2 = VIM-2 (Escherichia coli, UniProt Q5U7L7); assay: Imipenem hydrolysis by purified VIM-2, competitive inhibition model; format: biochemical
[1] = target: E. coli cells expressing NDM-1 (Klebsiella pneumoniae, UniProt C7C422); format: cell-based
E. coli cells expressing NDM-1, sequence (C7C422 29-270, looked up): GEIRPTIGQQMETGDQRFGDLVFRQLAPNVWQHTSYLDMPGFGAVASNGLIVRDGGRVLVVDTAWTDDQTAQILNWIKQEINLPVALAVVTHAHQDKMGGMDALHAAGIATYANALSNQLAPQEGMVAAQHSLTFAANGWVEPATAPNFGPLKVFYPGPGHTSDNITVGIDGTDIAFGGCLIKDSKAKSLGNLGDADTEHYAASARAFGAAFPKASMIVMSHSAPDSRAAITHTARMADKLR

[2] = test system: K. pneumoniae (1.37), NDM; assay: Imipenem MIC, broth microdilution, clinical isolate; format: cell-based; conditions: MMTZ at constant 100 mg/L
In short: (§1)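 Clinical Enterobacterales isolates producing MBLs. Carbapenem MIC was determined for the carbapenem alone and in the presence of test compound, and the shift in MIC was assessed. Imipenem was the carbapenem for most strains. Morganellaceae strains were tested with meropenem instead, because of their intrinsic reduced susceptibility to imipenem.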

E. coli (8.68), NDM-1 = assay: as above; format: cell-based; conditions: for MIC of imipenem (IMI) + MMTZ: E. coli (8.68), NDM-1, MMTZ at constant 100 mg/L
In short: as §1

[3] = test system: Enterobacter spp. (42713), IMP; assay: as above; format: cell-based; conditions: for MIC of imipenem (IMI) + MMTZ: Enterobacter spp. (42713), IMP, MMTZ at constant 100 mg/L
In short: as §1

[4] = test system: K. pneumoniae (6907), VIM-2; assay: as above; format: cell-based; conditions: MMTZ at constant 100 mg/L
In short: as §1

[5] = test system: K. aerogenes (6915), VIM-2; assay: as above; format: cell-based; conditions: MMTZ at constant 100 mg/L
In short: as §1

[6] = test system: K. pneumoniae (5639), VIM-24; assay: as above; format: cell-based; conditions: MMTZ at constant 100 mg/L
In short: as §1

[7] = test system: P. mirabilis (UNC KPC 170), IMP; assay: Carbapenem; format: cell-based; conditions: tested using meropenem (footnote a)
In short: as §1

[8] = test system: clinical isolates producing MBLs; assay: Antimicrobial susceptibility testing, statements on the whole panel; format: cell-based; conditions: MMTZ at constant 100 mg/L, Enterobacterales clinical isolates
In short: as §1

[9] = Chemical stability in PBS; format: physicochemical; conditions: PBS pH 7.2, 27 °C
[10] = test system: K. pneumoniae (LC 82), IMP-13; assay: Imipenem MIC, broth microdilution, clinical isolate; format: cell-based; conditions: MMTZ at constant 100 mg/L
In short: as §1

HEK293 = assay: Cytotoxicity, MTT assay; format: cell-based, human; conditions: 260, 355 and 530 μM, 24 hs
L929 = assay: Cytotoxicity, MTT assay; format: cell-based, mouse; conditions: 260, 355 and 530 μM, 24 hs
VERO = assay: Cytotoxicity, MTT assay; format: cell-based, African green monkey; conditions: 260, 355 and 530 μM, 24 hs

NDM-1, sequence (C7C422 29-270, looked up, species assumed): as the sequence (C7C422 29-270, looked up) above
IMP-1, sequence (P52699 19-246, looked up, species assumed): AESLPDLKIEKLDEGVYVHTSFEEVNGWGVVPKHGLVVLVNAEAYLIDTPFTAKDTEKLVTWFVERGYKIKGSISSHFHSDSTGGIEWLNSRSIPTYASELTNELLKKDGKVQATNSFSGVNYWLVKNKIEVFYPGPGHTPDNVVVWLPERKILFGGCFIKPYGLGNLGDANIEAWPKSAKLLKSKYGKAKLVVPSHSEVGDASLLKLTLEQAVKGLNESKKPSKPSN

SMILES | Ki (NDM-1) | Ki (IMP-1) | Ki (VIM-2) | IC50 [1] | MIC of imipenem (IMI) + MMTZ [2] | MIC of imipenem (IMI) + MMTZ (E. coli (8.68), NDM-1) | MIC of imipenem (IMI) + MMTZ [3] | MIC of imipenem (IMI) + MMTZ [4] | MIC of imipenem (IMI) + MMTZ [5] | MIC of imipenem (IMI) + MMTZ [6] | also measured
CCOC(=O)[C@]1(CS)N[C@H](C(=O)O)C(C)(C)S1 [L-anti-1b, (2S,4R)-2-(Ethoxycarbonyl)-2-(mercaptomethyl)-5,5-dimethylthiazolidine-4-carboxylic acid] | 0.44 ± 0.06 µM | 0.46 ± 0.05 µM | 0.75 ± 0.09 µM | 160 ± 10 µM | 8 µg/mL | 16 µg/mL | 8 µg/mL | 1 µg/mL | 2 µg/mL | 4 µg/mL | Fold more active against NDM-1 than its enantiomer (NDM-1): 7 fold; Fold more potent NDM-1 inhibitor than L-BTZ-1 (NDM-1): 12 fold
C[C@@H](O)[C@H]1C(=O)N2C(C(=O)O)=C(SCCN=CN)C[C@H]12 [IMI, imipenem, reference compound] | – | – | – | – | – | – | – | – | – | – | MIC (E. coli (8.68), NDM-1; Escherichia coli, read-out: MIC of imipenem (IMI) alone): 64 µg/mL; MIC ([3]; Enterobacter, read-out: MIC of imipenem (IMI) alone): 16 µg/mL; MIC of carbapenem alone (column IMI) [7]: 16 µg/mL
CCOC(=O)[C@@]1(CS)N[C@@H](C(=O)O)C(C)(C)S1 [D-anti-1b, (2R,4S)-2-(Ethoxycarbonyl)-2-(mercaptomethyl)-5,5-dimethylthiazolidine-4-carboxylic acid] | 3.1 ± 0.3 µM | 0.93 ± 0.08 µM | 0.9 ± 0.1 µM | 210 ± 10 µM | 8 µg/mL | 16 µg/mL | 8 µg/mL | 1 µg/mL | 2 µg/mL | 1 µg/mL | Reduction in MIC values of imipenem [8]: up to 16 fold; Degradation in PBS by LCMS ([9]; 6 h): did not hydrolyse to penicillamine and the main degradation product was the disulphide derivative; Intact MMTZ remaining ([9]; after 6 hours): 88%
CCOC(=O)[C@@]1(CS)N[C@H](C(=O)O)C(C)(C)S1 [L-syn-1b, (2R,4R)-2-(Ethoxycarbonyl)-2-(mercaptomethyl)-5,5-dimethylthiazolidine-4-carboxylic acid] | 8 ± 1 µM | 6 ± 0.6 µM | 3.6 ± 0.4 µM | 230 ± 30 µM | – | 32 µg/mL | 16 µg/mL | 4 µg/mL | 4 µg/mL | 8 µg/mL | MIC of imipenem (IMI) + MMTZ [10]: 1 µg/mL
CCOC(=O)[C@]1(CS)N[C@H](C(=O)O)CS1 [L-anti-1a, (2S,4R)-2-(ethoxycarbonyl)-2-(mercaptomethyl)thiazolidine-4-carboxylic acid] | 5.2 ± 0.7 µM | 1 ± 0.2 µM | 0.38 ± 0.05 µM | 54 ± 4 µM | 8 µg/mL | – | 16 µg/mL | 2 µg/mL | 4 µg/mL | 8 µg/mL | MIC of imipenem (IMI) + MMTZ [10]: 0.5 µg/mL; Cytotoxicity (cell viability) (HEK293): more selectively toxic towards the HEK293 cell line
CCOC(=O)[C@@]1(CS)N[C@@H](C(=O)O)CS1 [D-anti-1a, (2R,4S)-2-(ethoxycarbonyl)-2-(mercaptomethyl)thiazolidine-4-carboxylic acid] | 2.5 ± 0.5 µM | 1.3 ± 0.1 µM | 0.39 ± 0.04 µM | 64 ± 5 µM | 8 µg/mL | 16 µg/mL | 8 µg/mL | 2 µg/mL | 2 µg/mL | 4 µg/mL | Cytotoxicity (cell viability) (HEK293): induced a decline in cell viability percentages in almost all conditions; Cytotoxicity (cell viability) (L929): induced a decline in cell viability percentages in almost all conditions; Cytotoxicity (cell viability) (VERO): induced a decline in cell viability percentages in almost all conditions
CCOC(=O)[C@]1(CS)N[C@@H](C(=O)O)C(C)(C)S1 [D-syn-1b, (2S,4S)-2-(Ethoxycarbonyl)-2-(mercaptomethyl)-5,5-dimethylthiazolidine-4-carboxylic acid] | – | 2 ± 0.2 µM | 1.9 ± 0.1 µM | – | 8 µg/mL | 32 µg/mL | 8 µg/mL | 4 µg/mL | 4 µg/mL | 8 µg/mL | Fold more active against NDM-1 than its enantiomer (NDM-1): 13 fold; Fold more potent NDM-1 inhibitor than L-BTZ-1 (NDM-1): 12 fold
